# High-throughput results from PubChem BioAssay.
# TRPC6 inhibitor – inhibitors of mouse TRPC6 channel; Q61143; HEK293-TRPC6, membrane potential dye, ACh-evoked depolarization; active compounds read low; B-score at 10 µM; actives 1.1% (n = 310,000);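 active means B-score under library mean minus 3 SD, initial fluorescence not abnormally high, positive integrated signal ratio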;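 further: B-score derived from integrated fluorescence ratio over the kinetic read; more negative B-score means stronger inhibition of depolarization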
# TRPC4 block – blocks the mouse TRPC4 cation channel; B-score at 10 µM; actives 0.39% (n = 300,000); Q9QUQ5; HEK293 TRPC4beta/mu-opioid, DAMGO-evoked Fluo4 calcium flux; active compounds read low;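 active means B-score over 3 SD under the library average, no early fluorescence shift, positive overall ratio signal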
# Target sequence (Q9QUQ5 whole entry, looked up): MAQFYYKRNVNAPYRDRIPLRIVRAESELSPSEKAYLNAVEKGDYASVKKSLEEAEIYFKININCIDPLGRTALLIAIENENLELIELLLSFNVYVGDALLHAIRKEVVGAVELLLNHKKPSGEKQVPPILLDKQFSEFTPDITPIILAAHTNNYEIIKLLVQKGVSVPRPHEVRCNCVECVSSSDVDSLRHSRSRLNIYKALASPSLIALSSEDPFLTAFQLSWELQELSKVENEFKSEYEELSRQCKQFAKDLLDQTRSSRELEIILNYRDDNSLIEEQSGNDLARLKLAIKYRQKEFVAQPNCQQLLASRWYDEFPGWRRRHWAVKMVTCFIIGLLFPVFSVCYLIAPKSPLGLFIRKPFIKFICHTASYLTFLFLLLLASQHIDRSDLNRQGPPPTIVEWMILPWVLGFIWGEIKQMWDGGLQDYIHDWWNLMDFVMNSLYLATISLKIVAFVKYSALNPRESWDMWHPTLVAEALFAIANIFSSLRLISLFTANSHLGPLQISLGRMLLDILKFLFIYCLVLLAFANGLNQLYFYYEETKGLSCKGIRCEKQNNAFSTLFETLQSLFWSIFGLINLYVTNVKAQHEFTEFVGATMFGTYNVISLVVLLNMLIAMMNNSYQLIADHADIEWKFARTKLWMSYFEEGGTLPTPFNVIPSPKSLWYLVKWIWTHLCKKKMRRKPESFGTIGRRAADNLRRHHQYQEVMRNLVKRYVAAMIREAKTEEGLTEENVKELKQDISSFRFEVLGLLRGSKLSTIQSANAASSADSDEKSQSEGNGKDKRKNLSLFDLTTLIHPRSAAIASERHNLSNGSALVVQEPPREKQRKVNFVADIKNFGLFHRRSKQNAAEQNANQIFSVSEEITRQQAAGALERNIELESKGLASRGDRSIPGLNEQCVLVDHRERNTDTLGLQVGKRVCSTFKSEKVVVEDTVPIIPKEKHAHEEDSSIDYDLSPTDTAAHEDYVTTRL
#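 material = TRPC4beta/mu-opioid receptor HEK293 cell line | probe or stimulus = sequential submaximal and maximal DAMGO stimulation | compound dosing = one concentration per compound | measured by = Fluo4 Ca2+ flux fluorescence | evaluation = integrated fluorescence ratio relative to baseline, converted to per-well B score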
# TRPC4 potent – allosterically enhances the mouse TRPC4 cation channel | Q9QUQ5 | HEK293 TRPC4beta/mu-opioid, DAMGO EC20, Fluo-4 Ca2+ flux; active compounds read high | B-score at 10 µM | actives 0.42% (n = 310,000) | AID 2227;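 active means B-score of calcium response area above 5 SD of library B-scores, with initial fluorescence ratio within 5 SD of library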
# TRPC6 act – mouse TRPC6 channel activation. HEK293-TRPC6 membrane potential dye fluorescence; active compounds read high. B-score at 10 µM. actives 0.13% (n = 310,000);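 active means B-score of the integrated fluorescence ratio above library mean plus 3 SD, and starting fluorescence ratio within library mean plus 5 SD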;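 further: higher score means more depolarization so channel activation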
# TRPC4 agonist – activators of mouse TRPC4 channel | B-score at 10 µM | actives 0.49% (n = 310,000) | HEK293 TRPC4beta/mu-opioid, Fluo4 calcium fluorescence; active compounds read high;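 active means B-score above 5 SD of library B-scores, and initial fluorescence ratio not above library mean plus 5 SD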;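 further: positive B-score marks a calcium rise read as TRPC4 activation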
#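 Material: TRPC4beta and mu-opioid receptor HEK293 stable cells | Incubation: 45 min room-temperature Fluo4 loading, 110 s read | Detection: Kinetic Fluo4 calcium fluorescence | Measure: Integrated baseline-normalised fluorescence ratio, converted to per-well B score | Benchmarks: Low control buffer alone, high control maximal DAMGO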
# HEK293 TRPC6 ctr – checks TRPC6 modulator effects in parental HEK293 cells; shares compounds with TRPC6 inhibitor; AID 488924; membrane potential signal change, % at 10 µM; actives 51% (n = 2,400); membrane potential dye fluorescence;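 active means membrane potential signal moves up or down beyond 5 SD from buffer-only wells, on both duplicate plates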
# HEK293 MPD ctr 2 – second counter-screen for TRPC6 modulators: effect in parental HEK293 cells; inhibition, % at 10 µM; membrane potential dye fluorescence; after compound, maximal acetylcholine stimulation; AID 488926; actives 14% (n = 2,400); shares compounds with TRPC6 inhibitor;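 active means membrane potential signal drops by more than 5 SD from the mean control signal, in both duplicate plates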
# TRPC4/MOR mod – tests whether TRPC6 modulators also affect mouse TRPC4. shares compounds with TRPC6 inhibitor. HEK293 TRPC4/mu-opioid, membrane potential fluorescence. percent change from control (negative = decrease, positive = increase), % at 10 µM. actives 69% (n = 2,400). AID 488927;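 active means membrane potential signal moved up or down beyond 5 SD of buffer control wells, in both duplicate plates, actives on both sides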
# TRPC4 ctr inh 2 – mouse TRPC4 off-target activity of TRPC6 modulators, second screen; shares compounds with TRPC6 inhibitor; HEK293 TRPC4/mu-opioid, membrane potential dye fluorescence; stimulated with maximal-effect DAMGO; inhibition, % at 10 µM; actives 55% (n = 2,400);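 active means drop in membrane potential signal beyond 5 SD of the control wells in both duplicate plates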;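 further: TRPC4 counter screen for TRPC6 hits run under conditions tuned for TRPC6 not TRPC4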
# TRPC6 inh conf – confirmation of mouse TRPC6 inhibitors. shares compounds with TRPC6 inhibitor. HEK293-TRPC6, membrane potential dye, ACh-evoked depolarization. inhibition, % at 10 µM. actives 43% (n = 3,300). AID 488960;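 active means fluorescence ratio falls more than 5 SD below the full-stimulation control mean, in both duplicate runs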;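 further: integrated fluorescence ratio of peak minus minimum over baseline after agonist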
# TRPC6 act confirm – mouse TRPC6 activator confirmation | shares compounds with TRPC6 inhibitor | actives 11% (n = 2,800) | HEK293-TRPC6 membrane potential dye fluorescence, FDSS | activation, % at 10 µM;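 active means ratio signal rise beyond 5 SD above unstimulated control wells' mean, seen in both duplicate runs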
# A number is an active result; - = inactive; . = not tested or not shown. An excerpt weighted towards active compounds, which were near 2.3% of everything screened.
SMILES,TRPC6 inhibitor,TRPC4 block,TRPC4 potent,TRPC6 act,TRPC4 agonist,HEK293 TRPC6 ctr,HEK293 MPD ctr 2,TRPC4/MOR mod,TRPC4 ctr inh 2,TRPC6 inh conf,TRPC6 act confirm
CCN(CC)c1ccc(S(=O)(=O)N2CCCCC2)cc1NC(=O)C1CCC1,-5.52,-,-,12.2,-,-,-,21.5%,30.0%,76.0%,95.5%
Cc1cc2nc(N3CCN(C(=O)c4cccs4)CC3)sc2cc1C,-,-,-,-,-,.,.,.,.,.,.
Cc1cc(C)c2nc(N3CCN(C(=O)c4cccs4)CC3)sc2c1,-6.5,-,-,-,-,-,-,-,-,-,-
O=C(COc1ccc(S(=O)(=O)N2CCCCC2)cc1Cl)N1CCOCC1,-,-,-,-,-,.,.,.,.,.,.
CCOc1ccc(N=Cc2ccc3ccccc3c2)cc1,-,-,-,-,-,.,.,.,.,.,.
O=[N+]([O-])c1cccc(-c2cc3cccc[n+]3cc2-c2cccc([N+](=O)[O-])c2)c1,-10.2,-,-,-,-,-395.0%,-,-73.5%,69.5%,56.5%,-
CCOC(=O)C1(Cc2cccc(Cl)c2)CCCN(C(=O)CCSC)C1 (stereo unspecified),-5.3,-,-,-,-,152%,-,36%,-,54%,.
CCN(CC(=O)Nc1ccc(NC(C)=O)cc1)C(=O)c1c(-c2c(F)cccc2Cl)noc1C,-,-,-,-,-,.,.,.,.,.,.
COc1ccc(/C=C2\SC(=S)NC2=O)cc1OS(=O)(=O)c1ccc(NC(C)=O)cc1,-,-,-,-,-,.,.,.,.,.,.
CC(=O)Nc1ccc(Nc2nc(C)nc3c2oc2ccccc23)cc1,-,-,-,-,-,.,.,.,.,.,.
CCN(C(=O)COC(=O)c1cc2c(s1)CCCCC2)C1CCS(=O)(=O)C1 (stereo unspecified),-,-,-,-,-,.,.,.,.,.,.
CN1CCN(c2ccc([N+](=O)[O-])cc2NC(=O)c2ccccc2)CC1,-6.4,-,-,-,-,-323%,-,-50%,36%,-,-
CN(C)CCCn1c(=O)n(Cc2ccco2)c(=O)c2c3c(sc21)CCCCC3,-,-,-,-,-,.,.,.,.,.,.
Cc1cccc(NC(=O)C2CC(=O)OC23CCCCC3)c1 (stereo unspecified),-,-,-,-,-,.,.,.,.,.,.
Cc1scc2c1N(C(=O)CN1CCN(C)CC1)c1ccccc1NC2=O,-6.5,-,-,-,-,-,86%,-,-,78%,-
N#Cc1ccc(NC(=S)Nc2ccccc2)cc1,-,-,-,-,-,.,.,.,.,.,.
Cc1ccc(Nc2cccccc2=O)cc1,-,-,-,-,-,.,.,.,.,.,.
O=C(Nc1ccc(N2CCOCC2)c(Cl)c1)C1CCCCC1,-,-,-,-,-,.,.,.,.,.,.
CNC(=O)NC(=O)COc1ccc2oc3c(c2c1)CCCC3,-,-,-,-,-,.,.,.,.,.,.
Cc1ccnc(SCC(=O)N2CCN(C(c3ccccc3)c3ccccc3)CC2)n1,-11.4,-,-,18.4,-,117.5%,-,20.0%,-,61.5%,141.5%
CCCn1c(=N)n(CC(=O)c2ccc([N+](=O)[O-])cc2)c2ccccc21,-,-,-,-,-,.,.,.,.,.,.
